Assay results taken from ChEMBL document CHEMBL3044709, “Antimicrobial furostanol saponins from the seeds of Capsicum annuum L. var. acuminatum” (2002).
In brackets after ≈: the same amount, converted by molar mass.

What was measured:
Assay type in all cases: functional
[1] = tested on: Candida albicans; assay: Antimicrobial activity against Candida albicans CBS 562 after 48 hr by agar dilution method; details: CBS 562, 48 h
Procedure, shortened: (§1)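 Yeast peptone dextrose agar plates, each holding a 2-fold serial dilution of sample (0.5 mL into 9.5 mL medium). Yeast streaked onto the plates and incubated at 28 °C, read at 36 and 48 h. MIC is the lowest concentration tested showing no growth.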

[2] = tested on: Escherichia coli; assay: Antimicrobial activity against Escherichia coli ATCC 35346 after 48 hr by agar dilution method; details: ATCC 35346, 48 h
Procedure, shortened: (§2)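 Agar dilution on standard plate count agar: 0.5 mL of a 2-fold serial dilution of sample mixed into 9.5 mL medium, poured into Petri dishes, organism streaked on the surface. Incubated at 28 °C (36 and 48 h). MIC is the lowest tested concentration with no visible growth.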

[3] = tested on: Saccharomyces cerevisiae; assay: Antimicrobial activity against Saccharomyces cerevisiae Diproval 8167 after 48 hr by agar dilution method; details: Diproval 8167, 48 h; procedure, shortened: as §1
[4] = tested on: Bacillus subtilis; assay: Antimicrobial activity against Bacillus subtilis DSM 345 after 48 hr by agar dilution method; details: DSM 345, 48 h; procedure, shortened: as §2
[5] = tested on: Escherichia coli; assay: Antimicrobial activity against Escherichia coli DSM 682 after 48 hr by agar dilution method; details: DSM 682, 48 h; procedure, shortened: as §2
[6] = tested on: Trichoderma viride; assay: Antimicrobial activity against Hypocrea rufa ATCC 28020 after 48 hr by agar dilution method; details: ATCC 28020, 48 h
Procedure, shortened: (§3)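 Fungi tested by agar dilution in malt agar. Serial 2-fold sample dilutions (0.5 mL) were mixed with 9.5 mL medium and plated, then streaked with the organism. Incubation at 28 °C for 36 and 48 h. MIC is the lowest tested concentration without growth.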

[7] = tested on: Saccharomycodes ludwigii; assay: Antimicrobial activity against Saccharomycodes ludwigii Diproval 120 after 48 hr by agar dilution method; details: Diproval 120, 48 h; procedure, shortened: as §1
[8] = tested on: Enterococcus faecalis; assay: Antimicrobial activity against Enterococcus faecalis DSM 2570 after 48 hr by agar dilution method; details: DSM 2570, 48 h; procedure, shortened: as §2
[9] = tested on: Micrococcus luteus; assay: Antimicrobial activity against Micrococcus luteus DSM 348 after 48 hr by agar dilution method; details: DSM 348, 48 h; procedure, shortened: as §2
[10] = tested on: Aspergillus flavus; assay: Antimicrobial activity against Aspergillus flavus ATCC 11655 after 48 hr by agar dilution method; details: ATCC 11655, 48 h; procedure, shortened: as §3
[11] = tested on: Penicillium expansum; assay: Antimicrobial activity against Penicillium expansum ATCC 7861 after 48 hr by agar dilution method; details: ATCC 7861, 48 h; procedure, shortened: as §3
[12] = tested on: Staphylococcus epidermidis; assay: Antimicrobial activity against Staphylococcus epidermidis DSM 1798 after 48 hr by agar dilution method; details: DSM 1798, 48 h; procedure, shortened: as §2
[13] = tested on: Hanseniaspora uvarum; assay: Antimicrobial activity against Hanseniaspora uvarum CBS 314 after 48 hr by agar dilution method; details: CBS 314, 48 h; procedure, shortened: as §1
[14] = tested on: Bacillus licheniformis; assay: Antimicrobial activity against Bacillus licheniformis DSM 13=ATCC 14580 after 48 hr by agar dilution method; details: DSM 13 = ATCC 14580, 48 h; procedure, shortened: as §2
[15] = tested on: Hanseniaspora vineae; assay: Antimicrobial activity against Hanseniaspora vineae CBS 2171 after 48 hr by agar dilution method; details: CBS 2171, 48 h; procedure, shortened: as §1
[16] = tested on: Aspergillus niger; assay: Antimicrobial activity against Aspergillus niger ATCC 1040 after 48 hr by agar dilution method; details: ATCC 1040, 48 h; procedure, shortened: as §3
[17] = tested on: Lacticaseibacillus casei; assay: Antimicrobial activity against Lactobacillus casei DSM 20011 after 48 hr by agar dilution method; details: DSM 20011, 48 h; procedure, shortened: as §2
[18] = tested on: Bacillus cereus; assay: Antimicrobial activity against Bacillus cereus DSM 345 after 48 hr by agar dilution method; details: DSM 345, 48 h; procedure, shortened: as §2
[19] = tested on: Staphylococcus aureus; assay: Antimicrobial activity against Staphylococcus aureus subsp. aureus DSM 346 after 48 hr by agar dilution method; details: DSM 346, 48 h; procedure, shortened: as §2
[20] = tested on: Aspergillus fumigatus; assay: Antimicrobial activity against Aspergillus fumigatus ATCC 1028 after 48 hr by agar dilution method; details: ATCC 1028, 48 h; procedure, shortened: as §3
[21] = tested on: Hanseniaspora guilliermondii; assay: Antimicrobial activity against Hanseniaspora guilliermondii CBS 465 after 48 hr by agar dilution method; details: CBS 465, 48 h; procedure, shortened: as §1
[22] = tested on: Saccharomyces cerevisiae; assay: Antimicrobial activity against Saccharomyces cerevisiae Diproval 9109 after 48 hr by agar dilution method; details: Diproval 9109, 48 h; procedure, shortened: as §1
[23] = tested on: Setophoma terrestris; assay: Antimicrobial activity against Setophoma terrestris ATCC 11321 after 48 hr by agar dilution method; details: ATCC 11321, 48 h; procedure, shortened: as §3
[24] = tested on: Rhizopus arrhizus; assay: Antimicrobial activity against Rhizopus oryzae ATCC 56536 after 48 hr by agar dilution method; details: ATCC 56536, 48 h; procedure, shortened: as §3
[25] = tested on: Saccharomyces cerevisiae; assay: Antimicrobial activity against Saccharomyces cerevisiae Diproval 6073 after 48 hr by agar dilution method; details: Diproval 6073, 48 h; procedure, shortened: as §1
[26] = tested on: Saccharomyces cerevisiae; assay: Antimicrobial activity against Saccharomyces cerevisiae Diproval 7070 after 48 hr by agar dilution method; details: Diproval 7070, 48 h; procedure, shortened: as §1
[27] = tested on: Schizosaccharomyces pombe; assay: Antimicrobial activity against Schizosaccharomyces pombe Diproval 106 after 48 hr by agar dilution method; details: Diproval 106, 48 h; procedure, shortened: as §1
[28] = tested on: Saccharomyces cerevisiae; assay: Antimicrobial activity against Saccharomyces cerevisiae Diproval 404 after 48 hr by agar dilution method; details: Diproval 404, 48 h; procedure, shortened: as §1
[29] = tested on: Lacticaseibacillus rhamnosus; assay: Antimicrobial activity against Lactobacillus rhamnosus DSM 20021 after 48 hr by agar dilution method; details: DSM 20021, 48 h; procedure, shortened: as §2
[30] = tested on: Pseudomonas aeruginosa; assay: Antimicrobial activity against Pseudomonas aeruginosa DSM 1117 after 48 hr by agar dilution method; details: DSM 1117, 48 h; procedure, shortened: as §2
[31] = tested on: Saccharomyces cerevisiae; assay: Antimicrobial activity against Saccharomyces cerevisiae Diproval 2439 after 48 hr by agar dilution method; details: Diproval 2439, 48 h; procedure, shortened: as §1
[32] = tested on: Hanseniaspora uvarum; assay: Antimicrobial activity against Hanseniaspora uvarum AP23 after 48 hr by agar dilution method; details: Distaam AP23, 48 h; procedure, shortened: as §1
[33] = tested on: Lactiplantibacillus plantarum; assay: Antimicrobial activity against Lactobacillus plantarum DSM 20174 after 48 hr by agar dilution method; details: DSM 20174, 48 h; procedure, shortened: as §2
[34] = tested on: Hanseniaspora osmophila; assay: Antimicrobial activity against Hanseniaspora osmophila CBS 313 after 48 hr by agar dilution method; details: CBS 313, 48 h; procedure, shortened: as §1
[35] = tested on: Limosilactobacillus fermentum; assay: Antimicrobial activity against Lactobacillus fermentum DSM 20052 after 48 hr by agar dilution method; details: DSM 20052, 48 h; procedure, shortened: as §2
[36] = tested on: Stutzerimonas stutzeri; assay: Antimicrobial activity against Pseudomonas stutzeri ATCC 962 after 48 hr by agar dilution method; details: ATCC 962, 48 h; procedure, shortened: as §2

`C=C(CCC1(OC)O[C@H]2C[C@H]3[C@@H]4CC[C@H]5C[C@@H](O[C@@H]6O[C@H](CO)[C@H](O[C@@H]7O[C@H](CO)[C@@H](O)[C@H](O[C@@H]8O[C@H](CO)[C@@H](O)[C@H](O)[C@H]8O)[C@H]7O[C@@H]7O[C@H](CO)[C@@H](O)[C@H](O[C@@H]8O[C@H](CO)[C@@H](O)[C@H](O)[C@H]8O)[C@H]7O)[C@H](O)[C@H]6O)[C@H](O)C[C@]5(C)[C@H]4CC[C@]3(C)[C@H]2[C@@H]1C)CO[C@@H]1O[C@H](CO)[C@@H](O)[C@H](O)[C@H]1O` (stereo partly specified) [Capsicoside E] gave an MIC [1] of 25 µg/mL (≈ 17.4 µM), an MIC [2] of 1000 µg/mL (≈ 697 µM) and an MIC [3] of 50 µg/mL (≈ 34.8 µM). For the same compound, the MIC [4] was greater than 1000 µg/mL, the MIC [5] was 1000 µg/mL (≈ 697 µM) and the MIC [6] was 500 µg/mL (≈ 348 µM). For the same compound, the MIC [7] was 50 µg/mL (≈ 34.8 µM), the MIC [8] was greater than 1000 µg/mL and the MIC [9] was greater than 1000 µg/mL. For the same compound, the MIC [10] was greater than 1000 µg/mL, the MIC [11] was 1000 µg/mL (≈ 697 µM) and the MIC [12] was greater than 1000 µg/mL. The MIC [13] was 25 µg/mL (≈ 17.4 µM), the MIC [14] was greater than 1000 µg/mL and the MIC [15] was 50 µg/mL (≈ 34.8 µM). For the same compound, the MIC [16] was greater than 1000 µg/mL, the MIC [17] was 1000 µg/mL (≈ 697 µM) and the MIC [18] was 1000 µg/mL (≈ 697 µM). The MIC [19] was greater than 1000 µg/mL, the MIC [20] was greater than 1000 µg/mL and the MIC [21] was 50 µg/mL (≈ 34.8 µM). For the same compound, the MIC [22] was 50 µg/mL (≈ 34.8 µM), the MIC [23] was 125 µg/mL (≈ 87.1 µM) and the MIC [24] was 125 µg/mL (≈ 87.1 µM). For the same compound, the MIC [25] was 50 µg/mL (≈ 34.8 µM), the MIC [26] was 50 µg/mL (≈ 34.8 µM) and the MIC [27] was 100 µg/mL (≈ 69.7 µM). For the same compound, the MIC [28] was 50 µg/mL (≈ 34.8 µM), the MIC [29] was 1000 µg/mL (≈ 697 µM) and the MIC [30] was greater than 1000 µg/mL. For the same compound, the MIC [31] was 50 µg/mL (≈ 34.8 µM), the MIC [32] was 25 µg/mL (≈ 17.4 µM) and the MIC [33] was 1000 µg/mL (≈ 697 µM). It also gave an MIC [34] of 100 µg/mL (≈ 69.7 µM), an MIC [35] of 1000 µg/mL (≈ 697 µM) and an MIC [36] greater than 1000 µg/mL.
